# Assay results reported in ChEMBL document CHEMBL5724801, “EUbOPEN Chemogenomics Library - Multiplex” (2024).
# Where “and” joins values, the source holds several entries; their conditions need not be identical. Identical values can stand only once.
# Test system: HEK-293T
# Test: Multiplex assay against HEK293T
# Assay type: toxicity, cell-based
# Settings: human, 12 h, 1 µM, compound concentration 1 uM
# Outline: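 Compound was added to live cells that had been stained at seeding with Hoechst33342, BioTracker Green Microtubule Cytoskeleton Dye, MitoTracker Red and Annexin V Alexa Fluor 680, and imaging followed on a CQ1 microscope at 37°C and 5% CO2. CellPathfinder machine-learning gating divided cells into Hoechst high-intensity objects or normal cells, normal cells into healthy, pyknosed or fragmented nuclei, and pyknosed cells into mitotic or apoptotic. Tubulin, mitochondrial-mass and membrane-permeability phenotypes are per cents of healthy-nucleus cells.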
SMILES,Population Apoptotic (%),Population Fragmented Nuclei (%),Population Healthy Nuclei (%),Population Hoechst High Intensity Objects (%),Population Membrane Permeable-Phenotype (%),Population Mitochondria Different-Phenotype (%),Population Mitotic Cells (%),Population Normal (%),Population Pyknosed Nuclei (%),Population Tubulin-Different-Phenotype (%)
COC(c1ccccc1)(c1ccccc1)[C@H](Oc1nc(C)cc(C)n1)C(=O)O [AMBRISENTAN],38%,7%,75% and 81%,6% and 11%,0%,53% and 63%,61%,93% and 88%,16% and 10%,30% and 23%
Cc1ccccc1C(=O)Nc1ccc(C(=O)N2CCCC(N(C)C)c3ccccc32)cc1.Cl (stereo unspecified),18% and 53%,6% and 5%,80% and 79%,8% and 6%,0%,51% and 72%,81% and 46%,91% and 93%,12% and 14%,33% and 29%
COc1ccc(CC(=O)NC(N/C(=N/C#N)Nc2cccc3ncccc23)C(C)(C)C)cc1OC (stereo unspecified),11.97% and 9.68%,1.67% and 3.75%,–,0%,0.47% and 3.33%,42.45% and 26.67%,88.03% and 90.32%,100%,39.44% and 77.5%,–
"CCCn1c(=O)c2[nH]c(C3CCCC3)nc2n(CCC)c1=O [1,3-DIPROPYL-8-CYCLOPENTYLXANTHINE [DPCPX]]",35% and 54%,7% and 3%,79% and 81%,6% and 3%,0%,44% and 52%,64% and 45%,93% and 96%,12% and 14%,32% and 15%

# Same assay, conditions: human, 12 h, 1 µM, compound concentration 1 uM
row,SMILES,Total Cell Count
1,COC(c1ccccc1)(c1ccccc1)[C@H](Oc1nc(C)cc(C)n1)C(=O)O [AMBRISENTAN],249 and 326
2,Cc1ccccc1C(=O)Nc1ccc(C(=O)N2CCCC(N(C)C)c3ccccc32)cc1.Cl (stereo unspecified),519 and 412
3,COc1ccc(CC(=O)NC(N/C(=N/C#N)Nc2cccc3ncccc23)C(C)(C)C)cc1OC (stereo unspecified),360 and 160
4,"CCCn1c(=O)c2[nH]c(C3CCCC3)nc2n(CCC)c1=O [1,3-DIPROPYL-8-CYCLOPENTYLXANTHINE [DPCPX]]",443 and 361

# Same assay, conditions: human, 12 h, 10 µM, compound concentration 10 uM
SMILES,Population Apoptotic (%),Population Fragmented Nuclei (%),Population Healthy Nuclei (%),Population Hoechst High Intensity Objects (%),Population Membrane Permeable-Phenotype (%),Population Mitochondria Different-Phenotype (%),Population Mitotic Cells (%),Population Normal (%),Population Pyknosed Nuclei (%),Population Tubulin-Different-Phenotype (%)
COC(c1ccccc1)(c1ccccc1)[C@H](Oc1nc(C)cc(C)n1)C(=O)O [AMBRISENTAN],33% and 56%,8% and 5%,76% and 80%,6% and 13%,0%,47% and 57%,66% and 43%,93% and 86%,15% and 14%,23% and 18%
Cc1ccccc1C(=O)Nc1ccc(C(=O)N2CCCC(N(C)C)c3ccccc32)cc1.Cl (stereo unspecified),53% and 64%,6% and 8%,70% and 72%,8% and 15%,0%,74% and 82%,46% and 35%,91% and 84%,22% and 18%,60% and 61%
COc1ccc(CC(=O)NC(N/C(=N/C#N)Nc2cccc3ncccc23)C(C)(C)C)cc1OC (stereo unspecified),8.97% and 14.85%,3.73% and 3.91%,51.24% and 17.19%,0.31% and 0%,0.61% and 9.09%,26.67% and 22.73%,91.03% and 85.15%,99.69% and 100%,45.03% and 78.91%,–
"CCCn1c(=O)c2[nH]c(C3CCCC3)nc2n(CCC)c1=O [1,3-DIPROPYL-8-CYCLOPENTYLXANTHINE [DPCPX]]",60% and 54%,12% and 7%,68% and 75%,–,0%,58% and 68%,39% and 45%,94% and 81%,19% and 16%,51% and 45%

# Same assay, conditions: human, 12 h, 10 µM, compound concentration 10 uM
row,SMILES,Total Cell Count
1,COC(c1ccccc1)(c1ccccc1)[C@H](Oc1nc(C)cc(C)n1)C(=O)O [AMBRISENTAN],383 and 262
2,Cc1ccccc1C(=O)Nc1ccc(C(=O)N2CCCC(N(C)C)c3ccccc32)cc1.Cl (stereo unspecified),233 and 285
3,COc1ccc(CC(=O)NC(N/C(=N/C#N)Nc2cccc3ncccc23)C(C)(C)C)cc1OC (stereo unspecified),323 and 128
4,"CCCn1c(=O)c2[nH]c(C3CCCC3)nc2n(CCC)c1=O [1,3-DIPROPYL-8-CYCLOPENTYLXANTHINE [DPCPX]]",295 and 337

# Same assay, conditions: human, 24 h, 1 µM, compound concentration 1 uM
SMILES,Population Apoptotic (%),Population Fragmented Nuclei (%),Population Healthy Nuclei (%),Population Hoechst High Intensity Objects (%),Population Membrane Permeable-Phenotype (%),Population Mitochondria Different-Phenotype (%),Population Mitotic Cells (%),Population Normal (%),Population Pyknosed Nuclei (%),Population Tubulin-Different-Phenotype (%)
COC(c1ccccc1)(c1ccccc1)[C@H](Oc1nc(C)cc(C)n1)C(=O)O [AMBRISENTAN],37% and 43%,9%,76% and 82%,4% and 7%,1% and 0%,30% and 39%,62% and 56%,95% and 92%,14% and 8%,19% and 16%
Cc1ccccc1C(=O)Nc1ccc(C(=O)N2CCCC(N(C)C)c3ccccc32)cc1.Cl (stereo unspecified),31% and 30%,11% and 5%,79% and 83%,5% and 4%,0%,28% and 52%,68% and 69%,94% and 95%,8% and 11%,17% and 19%
COc1ccc(CC(=O)NC(N/C(=N/C#N)Nc2cccc3ncccc23)C(C)(C)C)cc1OC (stereo unspecified),11.48% and 16.07%,1.83% and 3.87%,75.87% and 34.25%,0.36% and 0%,1.45% and 0%,14.46% and 11.29%,88.52% and 83.93%,99.64% and 100%,22.3% and 61.88%,13.49% and 12.9%
"CCCn1c(=O)c2[nH]c(C3CCCC3)nc2n(CCC)c1=O [1,3-DIPROPYL-8-CYCLOPENTYLXANTHINE [DPCPX]]",26% and 28%,8% and 7%,78% and 82%,4% and 3%,1% and 0%,25% and 45%,73% and 71%,95% and 96%,13% and 10%,20% and 19%

# Same assay, conditions: human, 24 h, 1 µM, compound concentration 1 uM
row,SMILES,Total Cell Count
1,COC(c1ccccc1)(c1ccccc1)[C@H](Oc1nc(C)cc(C)n1)C(=O)O [AMBRISENTAN],313 and 404
2,Cc1ccccc1C(=O)Nc1ccc(C(=O)N2CCCC(N(C)C)c3ccccc32)cc1.Cl (stereo unspecified),727 and 567
3,"CCCn1c(=O)c2[nH]c(C3CCCC3)nc2n(CCC)c1=O [1,3-DIPROPYL-8-CYCLOPENTYLXANTHINE [DPCPX]]",610 and 403

# Same assay, conditions: human, 24 h, 10 µM, compound concentration 10 uM
SMILES,Population Apoptotic (%),Population Fragmented Nuclei (%),Population Healthy Nuclei (%),Population Hoechst High Intensity Objects (%),Population Membrane Permeable-Phenotype (%),Population Mitochondria Different-Phenotype (%),Population Mitotic Cells (%),Population Normal (%),Population Pyknosed Nuclei (%),Population Tubulin-Different-Phenotype (%)
COC(c1ccccc1)(c1ccccc1)[C@H](Oc1nc(C)cc(C)n1)C(=O)O [AMBRISENTAN],30% and 44%,10% and 8%,73% and 78%,4% and 12%,0%,34% and 41%,69% and 55%,95% and 87%,15% and 12%,18% and 17%
Cc1ccccc1C(=O)Nc1ccc(C(=O)N2CCCC(N(C)C)c3ccccc32)cc1.Cl (stereo unspecified),41% and 44%,8% and 7%,70% and 73%,7% and 14%,0%,71% and 83%,58% and 55%,92% and 85%,21% and 18%,46%
COc1ccc(CC(=O)NC(N/C(=N/C#N)Nc2cccc3ncccc23)C(C)(C)C)cc1OC (stereo unspecified),21.15% and 27.45%,2.03% and 2.01%,74.55% and 29.53%,0.22% and 0%,0.91% and 2.27%,18.73% and 22.73%,78.85% and 72.55%,99.78% and 100%,23.42% and 68.46%,20.54% and 18.18%
"CCCn1c(=O)c2[nH]c(C3CCCC3)nc2n(CCC)c1=O [1,3-DIPROPYL-8-CYCLOPENTYLXANTHINE [DPCPX]]",50% and 41%,8% and 7%,76% and 79%,–,0%,43% and 55%,50% and 58%,95% and 84%,14% and 13%,40% and 31%

# Same assay, conditions: human, 24 h, 10 µM, compound concentration 10 uM
row,SMILES,Total Cell Count
1,COC(c1ccccc1)(c1ccccc1)[C@H](Oc1nc(C)cc(C)n1)C(=O)O [AMBRISENTAN],441 and 318
2,Cc1ccccc1C(=O)Nc1ccc(C(=O)N2CCCC(N(C)C)c3ccccc32)cc1.Cl (stereo unspecified),268 and 285
3,COc1ccc(CC(=O)NC(N/C(=N/C#N)Nc2cccc3ncccc23)C(C)(C)C)cc1OC (stereo unspecified),445 and 149
4,"CCCn1c(=O)c2[nH]c(C3CCCC3)nc2n(CCC)c1=O [1,3-DIPROPYL-8-CYCLOPENTYLXANTHINE [DPCPX]]",379 and 411

# Same assay, conditions: human, 48 h, 1 µM, compound concentration 1 uM
SMILES,Population Apoptotic (%),Population Fragmented Nuclei (%),Population Healthy Nuclei (%),Population Hoechst High Intensity Objects (%),Population Membrane Permeable-Phenotype (%),Population Mitochondria Different-Phenotype (%),Population Mitotic Cells (%),Population Normal (%),Population Pyknosed Nuclei (%),Population Tubulin-Different-Phenotype (%)
COC(c1ccccc1)(c1ccccc1)[C@H](Oc1nc(C)cc(C)n1)C(=O)O [AMBRISENTAN],27% and 40%,17% and 12%,72% and 80%,2% and 3%,3% and 0%,22% and 23%,72% and 59%,97% and 96%,10% and 7%,13% and 10%
Cc1ccccc1C(=O)Nc1ccc(C(=O)N2CCCC(N(C)C)c3ccccc32)cc1.Cl (stereo unspecified),13% and 34%,13% and 10%,78% and 82%,2% and 4%,1% and 0%,24% and 30%,86% and 65%,97% and 95%,8% and 6%,17% and 14%
COc1ccc(CC(=O)NC(N/C(=N/C#N)Nc2cccc3ncccc23)C(C)(C)C)cc1OC (stereo unspecified),8.22% and 21.13%,2.43% and 3.09%,87.12% and 60.31%,0.07% and 0%,5.75% and 0%,13.8% and 32.48%,91.78% and 78.87%,99.93% and 100%,–,–
"CCCn1c(=O)c2[nH]c(C3CCCC3)nc2n(CCC)c1=O [1,3-DIPROPYL-8-CYCLOPENTYLXANTHINE [DPCPX]]",33% and 39%,11% and 14%,81% and 80%,1% and 3%,1% and 0%,17% and 22%,66% and 60%,98% and 96%,7% and 5%,17% and 13%

# Same assay, conditions: human, 48 h, 1 µM, compound concentration 1 uM
row,SMILES,Total Cell Count
1,COC(c1ccccc1)(c1ccccc1)[C@H](Oc1nc(C)cc(C)n1)C(=O)O [AMBRISENTAN],600 and 605
2,Cc1ccccc1C(=O)Nc1ccc(C(=O)N2CCCC(N(C)C)c3ccccc32)cc1.Cl (stereo unspecified),1095 and 722
3,"CCCn1c(=O)c2[nH]c(C3CCCC3)nc2n(CCC)c1=O [1,3-DIPROPYL-8-CYCLOPENTYLXANTHINE [DPCPX]]",957 and 593

# Same assay, conditions: human, 48 h, 10 µM, compound concentration 10 uM
SMILES,Population Apoptotic (%),Population Fragmented Nuclei (%),Population Healthy Nuclei (%),Population Hoechst High Intensity Objects (%),Population Membrane Permeable-Phenotype (%),Population Mitochondria Different-Phenotype (%),Population Mitotic Cells (%),Population Normal (%),Population Pyknosed Nuclei (%),Population Tubulin-Different-Phenotype (%)
COC(c1ccccc1)(c1ccccc1)[C@H](Oc1nc(C)cc(C)n1)C(=O)O [AMBRISENTAN],26% and 53%,14%,77% and 79%,2% and 7%,1% and 0%,18% and 27%,73% and 46%,97% and 92%,8% and 5%,13% and 15%
Cc1ccccc1C(=O)Nc1ccc(C(=O)N2CCCC(N(C)C)c3ccccc32)cc1.Cl (stereo unspecified),55% and 63%,10% and 9%,69% and 77%,6%,0%,69% and 72%,44% and 36%,93%,20% and 12%,49% and 41%
COc1ccc(CC(=O)NC(N/C(=N/C#N)Nc2cccc3ncccc23)C(C)(C)C)cc1OC (stereo unspecified),–,2.78% and 2.07%,86.6% and 61.14%,0.1% and 0%,4.76% and 3.39%,22.86% and 38.98%,93.2% and 77.46%,99.9% and 100%,–,–
"CCCn1c(=O)c2[nH]c(C3CCCC3)nc2n(CCC)c1=O [1,3-DIPROPYL-8-CYCLOPENTYLXANTHINE [DPCPX]]",29% and 45%,14%,76% and 75%,3% and 7%,1% and 0%,37% and 36%,70% and 54%,96% and 92%,8% and 10%,30% and 23%

# Same assay, conditions: human, 48 h, 10 µM, compound concentration 10 uM
row,SMILES,Total Cell Count
1,COC(c1ccccc1)(c1ccccc1)[C@H](Oc1nc(C)cc(C)n1)C(=O)O [AMBRISENTAN],711 and 480
2,Cc1ccccc1C(=O)Nc1ccc(C(=O)N2CCCC(N(C)C)c3ccccc32)cc1.Cl (stereo unspecified),283 and 314
3,"CCCn1c(=O)c2[nH]c(C3CCCC3)nc2n(CCC)c1=O [1,3-DIPROPYL-8-CYCLOPENTYLXANTHINE [DPCPX]]",511 and 516
